# Columns and labels:
# A549 = assay: Growth inhibition of human A549 cells after 72 hrs by MTT assay; format: functional, cell-based; settings: A549, 72 h
# Outline: (§1)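 Human cancer cell lines (from ATCC, ECACC or DSMZ) cultured 72 h with compound; viable cells measured by MTT colorimetric assay, where mitochondrial succinate dehydrogenase reduces yellow MTT to blue formazan, read by spectrophotometry. Optical density of treated versus control cells gives growth inhibition, expressed as IC50 (μM). Camptothecin and etoposide served as reference compounds.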
# MCF7 = assay: Growth inhibition of human MCF7 cells after 72 hrs by MTT assay; format: functional, cell-based; settings: MCF7, 72 h; outline: as §1
# PC-3 = assay: Growth inhibition of human PC3 cells after 72 hrs by MTT assay; format: functional, cell-based; settings: PC-3, 72 h; outline: as §1
# [1] = Growth inhibition of human Hs683 cells after 72 hrs by MTT assay; format: functional, cell-based; settings: Hs 683, 72 h; outline: as §1
# [2] = Growth inhibition of human U373 cells after 72 hrs by MTT assay; format: functional, cell-based, U-373MG ATCC; settings: U373 MG; outline: as §1
# SK-MEL-28 = assay: Growth inhibition of human SK-MEL-28 cells after 72 hrs by MTT assay; format: functional, cell-based; settings: SK-MEL-28, 72 h; outline: as §1
IC50 (A549),IC50 (MCF7),IC50 (PC-3),IC50 (SK-MEL-28),Structure (SMILES),IC50 [1],IC50 [2]
> 100 µM,> 100 µM,> 100 µM,> 100 µM,CCc1oc([C@H](C)/C=C(\C)[C@H](O)[C@H](C)[C@@H](OC(=O)CC(C)C)[C@@H](C)c2oc([C@@H](C)[C@@H](O)CC)c(C)c(=O)c2C)c(C)c(=O)c1C,> 100 µM,> 100 µM
> 100 µM,> 100 µM,> 100 µM,> 100 µM,CCC(=O)[C@H](C)c1oc([C@H](C)[C@@H]2O[C@](O)([C@@H](C)c3oc(CC)c(C)c(=O)c3C)[C@@H](C)[C@@H](O)[C@@H]2C)c(C)c(=O)c1C,> 100 µM,> 100 µM
15 µM,15 µM,3 µM,25 µM,CCc1oc([C@H](C)/C=C(\C)[C@H](OC(C)=O)[C@H](C)[C@@H](OC(=O)CC(C)C)[C@@H](C)c2oc([C@@H](C)[C@@H](O)CC)c(C)c(=O)c2C)c(C)c(=O)c1C,30 µM,21 µM
28 µM,25 µM,7 µM,33 µM,CCc1oc([C@H](C)/C=C(\C)[C@H](OC(C)=O)[C@H](C)[C@@H](OC(=O)CC(C)C)[C@@H](C)c2oc([C@@H](C)[C@H](CC)OC(C)=O)c(C)c(=O)c2C)c(C)c(=O)c1C,24 µM,32 µM
> 100 µM,87 µM,82 µM,> 100 µM,CCC(=O)[C@@H](C)c1oc([C@H](C)[C@@H]2O[C@](O)([C@@H](C)c3oc(CC)c(C)c(=O)c3C)[C@@H](C)[C@@H](O)[C@@H]2C)c(C)c(=O)c1C,> 100 µM,> 100 µM
12 µM,12 µM,3 µM,25 µM,CCC(=O)O[C@@H](/C(C)=C/[C@@H](C)c1oc(CC)c(C)c(=O)c1C)[C@H](C)[C@@H](OC(=O)CC(C)C)[C@@H](C)c1oc([C@@H](C)[C@@H](O)CC)c(C)c(=O)c1C,13 µM,21 µM
3 µM,4 µM,2 µM,7 µM,CCC(=O)O[C@@H](/C(C)=C/[C@@H](C)c1oc(CC)c(C)c(=O)c1C)[C@H](C)[C@@H](OC(=O)CC(C)C)[C@@H](C)c1oc([C@@H](C)[C@H](CC)OC(C)=O)c(C)c(=O)c1C,3 µM,9 µM
26 µM,21 µM,16 µM,23 µM,CCC(=O)[C@H](C)c1oc([C@H](C)[C@@H]2O[C@](O)([C@@H](C)c3oc(CC)c(C)c(=O)c3C)[C@@H](C)[C@@H](OC(=O)CC(C)C)[C@@H]2C)c(C)c(=O)c1C,23 µM,25 µM
2 µM,4 µM,> 100 µM,3 µM,COc1cc([C@@H]2c3cc4c(cc3[C@@H](O[C@@H]3O[C@@H]5CO[C@@H](C)O[C@H]5[C@H](O)[C@H]3O)[C@H]3COC(=O)[C@H]23)OCO4)cc(OC)c1O [ETOPOSIDE],2 µM,25 µM

Structure (SMILES),IC50 (A549),IC50 (MCF7),IC50 (PC-3),IC50 (SK-MEL-28),IC50 [1],IC50 [2]
CC[C@@]1(O)C(=O)OCc2c1cc1n(c2=O)Cc2cc3ccccc3nc2-1 [CAMPTOTHECIN],< 0.01 µM,< 0.01 µM,0.01 µM,< 0.01 µM,< 0.01 µM,0.015 µM

# Reference: ChEMBL document CHEMBL3085650, “Extending the record of bis-γ-pyrone polypropionates from marine pulmonate mollusks” (J Nat Prod, 2013)
